This is a sample that favours compounds with a hit; in the whole collection about 1.8% have one here.
CHRM4 PAM – potentiates acetylcholine response at human M4 receptor; CHO-K1 hM4/Gqi5, Fluo-8 calcium fluorescence, ACh EC20; 0% = ACh EC20, 100% = maximal ACh; hit rate 0.4% among 360,000; activation, % at 3 µM; AID 624126; P08173;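 active = activation above its plate's cutoff, the mean activation of sample wells plus 3 SD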
CHRM5 antagonist – CHRM5 antagonism in calcium assay; P08912; CHO-hM5 cells, Fluo-8 calcium fluorescence, ACh EC80; inhibition, % at 3 µM; hit rate 0.59% among 360,000; AID 624040;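 active = inhibition above a per-plate cutoff, the mean of that plate's test compounds plus 3 SD, cut at about 27% in these data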;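 note: 0% = acetylcholine EC80 with DMSO and 100% = DMSO without agonist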
Target sequence (P08912 whole entry, looked up): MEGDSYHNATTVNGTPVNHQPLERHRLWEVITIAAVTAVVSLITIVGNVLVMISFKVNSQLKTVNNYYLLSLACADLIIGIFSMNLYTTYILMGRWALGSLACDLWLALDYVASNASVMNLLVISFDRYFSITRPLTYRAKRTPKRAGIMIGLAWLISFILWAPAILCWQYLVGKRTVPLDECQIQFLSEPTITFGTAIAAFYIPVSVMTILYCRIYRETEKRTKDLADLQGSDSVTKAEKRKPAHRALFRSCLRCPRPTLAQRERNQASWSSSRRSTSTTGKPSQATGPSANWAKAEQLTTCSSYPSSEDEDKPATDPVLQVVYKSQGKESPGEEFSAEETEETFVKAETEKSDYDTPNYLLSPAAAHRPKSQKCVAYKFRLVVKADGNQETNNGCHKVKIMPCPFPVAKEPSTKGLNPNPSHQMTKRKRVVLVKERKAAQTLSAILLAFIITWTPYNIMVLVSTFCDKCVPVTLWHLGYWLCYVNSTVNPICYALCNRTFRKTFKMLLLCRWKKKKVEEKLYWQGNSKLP
CHRM4 antagonist – antagonists of human muscarinic M4 receptor (CHRM4). CHO-hM4 cells, ACh EC80, Fluo-8 calcium fluorescence. P08173. inhibition, % at 3 µM. hit rate 0.73% among 360,000. AID 624125;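 active = inhibition above its plate's cutoff, the mean inhibition of sample wells plus 3 SD, cut at about 27% in these data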;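 note: 0% = acetylcholine EC80 with DMSO and 100% = DMSO without agonist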
CHRM5 agonist – agonists of human muscarinic M5 receptor (CHRM5) | activation, % at 3 µM | hit rate 0.19% among 360,000 | P08912 | CHO-K1 hM5 cells, Fluo-8 calcium fluorescence; 0% DMSO wells, 100% maximal acetylcholine response | AID 624037;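 active = activation above the run's mean over test compounds plus 3 SD, cut at about 23% in these data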;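 note: signal is peak over basal fluorescence ratio across the kinetic read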
M4 ag – agonists of human muscarinic M4 receptor (CHRM4); CHO-K1 hM4/Gqi5, Fluo-8 calcium fluorescence; vehicle 0%, full acetylcholine response 100%; activation, % at 3 µM; hit rate 0.14% among 360,000;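 active = activation above the run mean over all test wells plus 3 SD, cut at about 32% in these data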;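 note: peak over basal fluorescence ratio per well then scaled between controls; 0% = DMSO wells and 100% = acetylcholine at EC100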
M5 PAM – CHRM5 positive allosteric modulation. P08912. CHO-K1 hM5, Fluo-8 calcium, ACh EC20 PAM; 0% = ACh EC20, 100% = ACh EC100. activation, % at 3 µM. hit rate 0.3% among 360,000;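 active = activation above the run cutoff, the mean activation of all test compounds plus 3 SD, cut at about 18% in these data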
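system = human M5 receptor in CHO-K1 cells | reagent = EC20 acetylcholine as agonist stimulus | compound dosing = single-point, 3 µM nominal | incubation = Fluo-8 loading 80 min at 37 °C plus 30 min room temperature | detection = Fluo-8 calcium dye fluorescence, kinetic read | benchmarks = low control EC20 acetylcholine (0%), high control EC100 acetylcholine (100%)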
* marks the source's active call; other numbers are inactive results.

SMILES | CHRM4 PAM | CHRM5 antagonist | CHRM4 antagonist | CHRM5 agonist | M4 ag | M5 PAM
Cc1nnc(SCC(=O)c2cc(C)n(-c3ccc4c(c3)OCO4)c2C)s1 | -22 | 27* | 13 | -1 | 11 | -11
O=C(CN1CCN(CC(=O)Nc2cccc(F)c2)CC1)Nc1ccc(-c2ccccc2)cc1 | -1 | 0 | -6 | -2 | 3 | 0
O=c1[nH]c(C2CCN(S(=O)(=O)c3ccc(S(=O)(=O)NC4CC4)cc3)CC2)nc2c1nnn2Cc1ccc(F)cc1 | -20 | 11 | 18 | -5 | 2 | -2
CC1(c2ccc(OC(F)F)cc2)NC(=O)N(CC(=O)Nc2ccc(Cl)cc2F)C1=O (stereo unspecified) | -3 | 3 | 3 | 30* | 31 | 4
O=S1(=O)CC(N2CCCCC2)CN1Cc1cn(Cc2cccc(C(F)(F)F)c2)nn1 (stereo unspecified) | 2 | 6 | 4 | 1 | 1 | -3
O=C(O)c1ccc(N/N=C/c2ccc(-c3cccc(Cl)c3)o2)cc1 | -6 | -2 | 9 | 14 | 17 | 11
CCOC(=O)N1CCC(N2CCN(CCC(C)C)C(CCO)C2)CC1 (stereo unspecified) | -17 | -3 | 63* | -10 | 1 | -3
CNc1ccc(Br)cc(C(=O)/C=C/c2ccc(OC)cc2OC)c1=O | 3 | -6 | -13 | 1 | 0 | -5
C[C@H](CO)N1C[C@H](C)[C@@H](CN(C)CC2CCCCC2)Oc2c(NC(=O)Cc3ccccc3)cccc2C1=O | 2 | -4 | -6 | -1 | 2 | 1
O=C(CNC(=O)c1ccco1)OCc1cccc(Cl)c1 | 0 | -2 | 0 | -3 | 1 | 4
Cc1ccccc1NC(=O)Nc1ccc2c(c1)CCC2 | 6 | -14 | -9 | -3 | 1 | 6
Cn1c2c(sc1=O)CCC2 | 4 | 10 | -11 | 2 | 1 | 1
Cc1ccc(N2CC(C(=O)Nc3ccc(S(=O)(=O)Nc4ncccn4)cc3)CC2=O)cc1C (stereo unspecified) | -1 | -2 | 0 | 0 | 2 | 3
O=C(CN1CCN(Cc2ccc3c(c2)OCO3)CC1)Nc1ccc2[nH]c(=O)[nH]c2c1 | 16* | 8 | -3 | 4 | 0 | 2
COC(=O)c1cc(NC(=O)Nc2cccc(Cl)c2)ccc1Cl | -13 | 32* | 20 | 11 | 20 | -22
O=C(CSc1nc2ccccc2o1)Nc1ccc(N2CCOCC2)c(Cl)c1 | -7 | 28* | 16 | 7 | 13 | -14
COc1cccc(C2=NN(C(=O)C3CC3)C(O)(C(F)(F)F)C2)c1 (stereo unspecified) | -1 | 9 | -6 | -3 | -1 | -1
CCN(CC)S(=O)(=O)c1ccc(C)c(NC(=O)CNc2cccc(S(=O)(=O)N3CCCC3)c2)c1 | 6 | 1 | -15 | 0 | 1 | 0
CN(C)CCC(Oc1ccccc1OCc1ccccc1)c1ccccc1 (stereo unspecified) | -55 | 28* | -1 | -10 | 27 | -33
COC(=O)C[C@H]1c2cc(F)ccc2S(=O)(=O)N1c1ccc(N(C)C)cc1 | 9 | 7 | -1 | -8 | 2 | -2
CCOC(=O)C1=C(Cc2ccc(Cl)cc2)C(=O)c2ccccc2C1=O | -5 | 18 | 35* | 12 | 14 | 2
COc1ccc(CCC(=O)N2CCN(c3ccc([N+](=O)[O-])cc3)CC2)cc1OC | 4 | 8 | -10 | -1 | 1 | -7
Cc1c(Br)cnn1C(C)C(=O)N1CCN(c2ccc(F)cc2)CC1 (stereo unspecified) | 1 | 3 | 3 | 5 | 2 | -5
Cc1cnc(CNC(=O)c2ccc(OC3CCN(C(=O)C4CC4)CC3)cc2)cn1 | 18 | 0 | -2 | 17 | 3 | 23*
CCn1c(C)c(C)c2cc(C(=O)NCCc3ccco3)ccc21 | 18* | -23 | 1 | -2 | 1 | 16
SMILES | CHRM4 PAM | CHRM5 antagonist | CHRM4 antagonist | CHRM5 agonist | M4 ag | M5 PAM
CC1Oc2ccccc2N(CC(=O)N2CCCc3ccccc32)C1=O (stereo unspecified) | 0 | -5 | -7 | -5 | 3 | 4
Cc1cc(F)ccc1-c1cc(C(=O)NCc2ccc(C(F)(F)F)cc2)[nH]n1 | -4 | 5 | -7 | 33* | 20 | 1
CCCCCCN1CCN(C2CN(Cc3ccc(F)cc3)S(=O)(=O)C2)CC1 (stereo unspecified) | -8 | -7 | 0 | -5 | 2 | -3
Cc1cc(C)cc(OC(=O)COc2ccccc2C)c1 | -1 | -3 | 7 | -5 | -1 | 2
CN(C)CCN(Cc1ccco1)c1ccccn1 | -2 | 17 | 1 | -11 | 1 | -16
Cc1cc(=O)n2nc(N3CCCC(C(=O)N4CCc5ccccc54)C3)sc2n1 (stereo unspecified) | -18 | 6 | 32* | -8 | -1 | -14
Clc1ccc(-c2nnc3c4ccccc4nc(N4CCOCC4)n23)cc1Cl | -10 | 6 | -3 | 1 | 9 | -10
Cc1ccc(CNC(=O)COC(=O)c2ccc(S(=O)(=O)N3CCCC3)cc2)cc1 | 2 | 2 | 0 | -8 | 2 | 22*
CCOC(=O)C1=C(C)N(c2ccccc2)C(=O)NC1c1cccc([N+](=O)[O-])c1 (stereo unspecified) | -39 | 39* | 75* | -5 | 1 | -18
Cc1ccc(S(=O)(=O)NC(=O)C2(C)CCN2C(=O)c2c(C)noc2C)cc1 (stereo unspecified) | 4 | 0 | -13 | 0 | 1 | 2
O=C1C=CC2(O[C@H](c3ccccc3)[C@@H](c3ccccc3)O2)[C@H](Sc2ccccc2O)C1 | -5 | 23 | 57* | 2 | 1 | 2
COc1cccc(CN(C)C(=O)c2cc(COc3ccc4ncccc4c3)on2)c1 | -20 | 40* | 34* | 4 | 24 | -35
CC(C)(C)n1nnnc1C(c1cccs1)N(Cc1cccnc1)Cc1ccco1 (stereo unspecified) | -17 | 70* | 26 | -16 | -2 | -48
O=C(Nc1cccc(S(=O)(=O)Nc2ccc(Cl)cc2)c1)c1ccc(Cl)nc1 | -15 | 35* | 30* | 5 | 16 | -20
CCOC(=O)C1=CC[C@@H](c2ccccc2)N(S(=O)(=O)c2ccc(C)cc2)[C@H]1C#N | -6 | 3 | 32* | 2 | 7 | 4
COC(=O)[C@@]12C[C@@H](CC(=O)NCc3cccc4ccccc34)C(=O)N(CCc3ccc(OC)c(OC)c3)C1=CCC(C)(C)C2 | -2 | 13 | 7 | 1 | 10 | -6
c1ccc2c(c1)nc1n2CC2CON(C3CCCCC3)C12 (stereo unspecified) | 25* | 0 | -8 | 0 | 0 | 11
CC(C)n1cc(C(=O)c2ccccc2O)cc(C#N)c1=O | 13 | -1 | -7 | 4 | 4 | 7

Screens: PubChem, The Scripps Research Institute Molecular Screening Center
